NPY Y1 blocker – NPY-Y1 receptor antagonists, primary screen, cell-based; Neuropeptide Y receptor type 1 (Homo sapiens), P25929; HEK293-CNG Y1 cells, membrane potential fluorescence; NPY at EC95, then isoproterenol; inhibition, % at 3.6 µM; 1% of 200,000 active; AID 1040, 2008;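 active means inhibition above the campaign mean inhibition of all tested compounds plus 3 SD, cut at about 20% in these data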;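 further: 0% = DMSO wells given NPY plus isoproterenol and 100% = isoproterenol alone without NPY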
Target sequence (P25929 whole entry, looked up): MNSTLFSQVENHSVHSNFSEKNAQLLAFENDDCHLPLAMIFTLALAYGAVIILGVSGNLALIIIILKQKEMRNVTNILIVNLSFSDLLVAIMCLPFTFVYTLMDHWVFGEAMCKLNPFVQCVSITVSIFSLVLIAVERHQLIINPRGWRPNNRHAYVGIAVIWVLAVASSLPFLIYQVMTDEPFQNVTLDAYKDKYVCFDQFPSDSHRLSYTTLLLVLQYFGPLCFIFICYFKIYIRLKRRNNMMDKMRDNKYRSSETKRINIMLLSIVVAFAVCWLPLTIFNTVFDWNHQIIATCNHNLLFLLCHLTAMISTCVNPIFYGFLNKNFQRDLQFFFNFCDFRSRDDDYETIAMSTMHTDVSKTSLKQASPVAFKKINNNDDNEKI
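Benchmarks – high control isoproterenol alone, low control NPY with isoproterenol · Material – HEK293 Y1/CNG channel cell line · Times – dye 3 h, compound 60 min room temperature, stimulation 45 min · Probe or stimulus – NPY (25 nM), isoproterenol (1 µM), Ro 20-1724 (25 µM) · Evaluation – % inhibition of NPY effect · Signal – fluorescence, membrane potential probe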
Measles CPE – compounds protecting cells from measles virus cytopathic effect, primary screen, measles RdRp inhibitor project, single point, MLSMR library, absorbance | Measles virus-infected cells, CPE protection | protection (pct of control), % at 4 µM | 1.5% of 140,000 active | AID 841, 2007; in the data active means protection mostly above about 24%, no sharp cut-off; inactive means mostly below about 26%
NPY-Y1 PAM-ag – NPY-Y1 receptor potentiators or agonists, primary screen, cell-based; NPY-Y1 expressing cells, potentiator/agonist activation; activation, % at 3.6 µM; 0.37% of 220,000 active; AID 1304, 2008; in the data active means activation above about 33%, passing the limit was not always enough;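 further: cells stimulated with NPY at EC10 then isoproterenol at EC100; 0% = low agonist plus stimulus and 100% = saturating agonist plus stimulus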
NPY-Y2 antag – NPY-Y2 receptor antagonists, primary screen, cell-based. Neuropeptide Y receptor type 2 (Homo sapiens), P49146. NPY-Y2 expressing cells, antagonist mode. inhibition, % at 2.7 µM. 0.99% of 140,000 active. AID 793, 2007;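 further: 0% = vehicle with agonist challenge and 100% = reference antagonist with challenge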
Target sequence (P49146 whole entry, looked up): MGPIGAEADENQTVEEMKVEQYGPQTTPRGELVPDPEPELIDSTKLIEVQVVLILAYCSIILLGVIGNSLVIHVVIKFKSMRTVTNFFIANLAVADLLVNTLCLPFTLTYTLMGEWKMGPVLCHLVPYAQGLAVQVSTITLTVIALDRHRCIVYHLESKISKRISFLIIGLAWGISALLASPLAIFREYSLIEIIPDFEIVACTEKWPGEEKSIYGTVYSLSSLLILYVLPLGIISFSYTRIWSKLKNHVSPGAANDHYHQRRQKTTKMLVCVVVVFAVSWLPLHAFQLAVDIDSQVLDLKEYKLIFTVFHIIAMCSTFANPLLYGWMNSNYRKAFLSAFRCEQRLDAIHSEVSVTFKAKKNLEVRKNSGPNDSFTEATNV
NPY-Y2 PAM-ag – NPY-Y2 potentiators or agonists, primary screen, cell-based; Neuropeptide Y receptor type 2 (Homo sapiens), P49146; cells expressing NPY-Y2, potentiator/agonist read-out; activation, % at 3.6 µM; 0.45% of 220,000 active; in the data active means activation above about 27%;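 further: cells stimulated with NPY near EC25 plus isoproterenol at EC100; 0% = vehicle plus submaximal agonist and 100% = vehicle plus saturating agonist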
Rad51 HR inh – human RAD51 strand exchange inhibitors, primary screen, biochemical, fluorescence; DNA repair protein RAD51 homolog 1 (Homo sapiens), Q06609; hRad51 DNA strand exchange, fluorescence dequenching; inhibition, % at 10 µM; 0.085% of 200,000 active; AID 1385, 2008;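 active means inhibition above 40% at the single screening dose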;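 further: 0% = DMSO control wells and 100% = blanks with heterologous ssDNA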
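Read-out basis: percent inhibition relative to plate controls and blanks / Assay system: human Rad51 nucleoprotein filaments preassembled on unlabelled ssDNA / Timing: filaments 15 min 37 °C, then compound 30 min / Control set: per-plate controls and blanks / Technique: fluorescence dequenching at 485/520 nm / Compound: 10 µM final, single point / Also added: Fluorescein- and BHQ1-tagged 47-mer duplex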
NPY1 antag conf – NPY-Y1 receptor antagonists, retest of hits, confirmation, HEK293-CNG cells, membrane potential fluorescence, triplicate. shares compounds with NPY Y1 blocker. cAMP; NPY challenge against isoproterenol-raised cAMP. inhibition, % at 3.6 µM. 21% of 1,200 active. AID 1254, 2008; in the data active means inhibition above about 20%;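 further: 0% = vehicle with agonist plus stimulus and 100% = stimulus alone without agonist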
NPY2 antag ctr – NPY-Y2 receptor antagonists, selectivity check, confirmation, counter-screen for NPY-Y1 antagonist project, HEK293-CNG cells, membrane potential fluorescence, triplicate; shares compounds with NPY Y1 blocker; antagonism; cells given NPY, then isoproterenol; inhibition, % at 3.6 µM; 28% of 1,200 active; AID 1255, 2008;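 further: 0% = DMSO with agonist challenge and 100% = reference antagonist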
NPY-Y2 pot conf – NPY-Y2 potentiators or agonists, confirmation, cell-based; shares compounds with NPY-Y2 PAM-ag; cell-based NPY-Y2 potentiator/agonist assay; activation, % at 3.6 µM; 20% of 450 active; AID 1539, 2009; in the data active means activation above about 33%
NPY-Y1 potentiator – NPY-Y1 potentiators or agonists, counter-screen for NPY-Y2 potentiator project, cell-based, fluorescence. shares compounds with NPY-Y2 PAM-ag. Y1 HEK293-CNG cells, membrane potential fluorescence. activation, % at 3.6 µM. 20% of 450 active. AID 1651, 2009; in the data active means activation above about 45%;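 further: cells stimulated with submaximal NPY then isoproterenol with phosphodiesterase inhibitor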
NPY-Y1 ag 2 – NPY-Y1 direct agonists, selectivity assay for NPY-Y2 potentiator project, cell-based, fluorescence. HEK293 Y1-CNGC, membrane potential fluorescence, agonism. shares compounds with NPY-Y2 PAM-ag. 37% of 450 active. activation, % at 3.6 µM;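 active means activation above the mean of DMSO-only control wells plus 3 SD, cut at about 18% in these data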;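 further: cells stimulated with 1 µM isoproterenol plus the PDE inhibitor Ro 20-1724; 0% = isoproterenol with DMSO and no NPY and 100% = 40 nM NPY; Y1 agonists lower the membrane potential dye signal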
CNGC inhibitor – CNGC cAMP sensor activity inhibitors, counter-screen for NPY-Y2 potentiator project, cell-based, HEK293-CNG parental, membrane potential fluorescence; shares compounds with NPY-Y2 PAM-ag; isoproterenol cAMP; inhibition, % at 3.6 µM; 32% of 450 active; AID 1703, 2009;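 active means inhibition above the control-well mean plus 3 SD of those wells, cut at about 22% in these data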;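 further: 0% = DMSO with isoproterenol and 100% = DMSO without isoproterenol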
NPY-Y2 ag 2 – NPY-Y2 direct agonists, counter-screen for NPY-Y2 potentiator project, cell-based, fluorescence. AID 1710, 2009. HEK293 Y2/CNGC cells, membrane potential fluorescence, agonist mode. shares compounds with NPY-Y2 PAM-ag. 56% of 450 active. activation, % at 3.6 µM;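 active means activation above the mean of solvent-only control wells plus 3 SD, cut at about 10% in these data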;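 further: cells stimulated by isoproterenol with no NPY added so direct agonism is tested; 0% = DMSO with isoproterenol alone and 100% = NPY at EC100 plus isoproterenol; agonism lowers probe fluorescence through less cAMP and CNG channel opening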
An asterisk follows results filed as active; i = inactive; / = no result given. Hits are enriched below; roughly 2.8% of the tested compounds scored in any of these assays. Unless noted, no stated cut-off is given here; in the data, active means inhibition above about 17%; inactive means the rest.

SMILES | NPY Y1 blocker | Measles CPE | NPY-Y1 PAM-ag | NPY-Y2 antag | NPY-Y2 PAM-ag | Rad51 HR inh | NPY1 antag conf | NPY2 antag ctr | others
CCCCN1C(=O)/C(=C/C=C2\Oc3ccccc3N2CC)SC1=S | -2 | / | 6 | / | -4 | i | / | /
Cc1cc(OCC(=O)NC(C)c2ccccc2)ccc1[N+](=O)[O-] (centres undefined) | 1 | / | -8 | / | -2 | 2 | / | /
Cc1ccccc1N(CC(N)=O)S(C)(=O)=O | -7 | 5 | -18 | 4 | -2 | -1 | / | /
C/C(=N\Nc1nc2ccccc2[nH]1)c1cc2ccccc2o1 | 33* | 12 | -83 | 11 | -27 | 1 | 11 | 17*
COc1ccc(N(C)S(=O)(=O)c2cccc(C(=O)NC3CCC(C)CC3)c2)cc1 (centres undefined) | 46* | / | -3 | / | -6 | 1 | 27* | 15
O=C(c1cccc(C(F)(F)F)c1)C1CCCN(Cc2cccn2-c2ccccn2)C1 (centres undefined) | 59* | / | -60 | / | -39 | 7 | 34* | 38*
COc1ccc2c(c1)C(C)=CC(C)(C)N2C(=O)CSc1nnc(-c2ccc(C)cc2)o1 | 23* | 7 | -46 | 16 | -36 | 5 | 12 | 11
CC(C)COC(=O)Nc1nnc(SCc2ccccc2F)s1 | 1 | 5 | -6 | 6 | 11 | 4 | / | /
COc1ccc(C(=O)C2CCCN(Cc3cccn3-c3ccc(Cl)cn3)C2)c(OC)c1 (centres undefined) | 50* | / | -26 | / | 7 | 15 | 29* | 31*
CC(C)CCNC(=O)/C=C/c1ccc(Br)cc1 | 20* | 5 | -25 | 15 | -12 | 21 | 8 | 5
CNc1ccc([N+](=O)[O-])cc1-c1nc2ccccc2[nH]c1=O | / | / | 26 | / | 20 | 19 | / | /
CC(C)(C)NCc1cc(Cl)ccc1OCc1ccccc1F | 24* | / | 27 | / | 31* | 28 | 17 | 9 | NPY-Y2 pot conf=-4;NPY-Y1 potentiator=-38;NPY-Y1 ag 2=-27;CNGC inhibitor=-15;NPY-Y2 ag 2=-13
CCC1=Nc2cc(C(=O)O)ccc2Sc2ccc(Cl)cc21 | 69* | 5 | 14 | 4 | -1 | / | 2 | 1
COC(=O)[C@H](Cc1ccccc1)NC(=O)NCc1ccccc1OC | -3 | 11 | 9 | 3 | 13 | -2 | / | /
COC(=O)c1ccc(Cn2cnc3c(cnn3-c3ccc(C)c(C)c3)c2=O)o1 | 27* | 18 | -20 | 17 | -17 | -11 | 12 | 9
CCCn1nnnc1-c1ccc(Cl)cc1 | -1 | 12 | 7 | 4 | 3 | 4 | / | /
CCOC(=O)N1CCN(C(=O)CSCC(=O)Nc2nc(-c3ccc(OC)cc3)cs2)CC1 | 5 | 5 | -9 | 0 | -1 | 6 | / | /
CN(C)/C=C/C(=O)c1nnn(C2CCCCC2)c1NC1CCCCC1 | 22* | 2 | -32 | 14 | 8 | 5 | -3 | 9
Cc1cc(C(=O)CSc2nc3ccccc3c(=O)n2C)c(C)n1CC1CCCO1 (centres undefined) | 27* | / | -27 | / | 14 | 13 | 33* | 12
CCOC(=O)N1CCN(C(=O)c2ccc3c(=O)n(Cc4ccccc4OC)c(=S)[nH]c3c2)CC1 | 22* | 6 | 3 | 11 | -34 | -5 | 3 | 6
O=c1c2ccccc2nnn1CSc1ccc2ccccc2n1 | 1 | 8 | -1 | 4 | -3 | 10 | / | /
CCOC(=O)c1sc(N(Cc2ccccc2)C(=O)COC(=O)c2ccccc2O)nc1C | 20* | 5 | -45 | 13 | -4 | 17 | 16 | 8
CCCn1c(SCC(=O)Nc2ccccc2N2CCCCC2)nc2c1c(=O)n(C)c(=O)n2C | 26* | 12 | -33 | 11 | -12 | -8 | 15 | 13
Cc1cc(C)n(-c2nc3c(c(=O)[nH]c(=O)n3C)n2Cc2ccccc2)n1 | 4 | 6 | 14 | 1 | -2 | 2 | / | /
CCOC(=O)C1(CC2CCCCO2)CCN(Cc2cc(F)ccc2-n2cccn2)CC1 (centres undefined) | 25* | / | -2 | / | -16 | 0 | 18 | 7
Fc1ccc(-c2csc(N3CCOCC3)n2)cc1 | / | / | 7 | / | 12 | 6 | / | /
CC(C)S(=O)(=O)c1csc(NC(=O)Nc2ccc(Cl)cc2)c1 | / | / | 32 | / | 18 | -6 | / | /
Brc1ccc2c(c1)OCCOCCOCCOCCOCCO2 | 8 | 5 | 4 | 2 | 1 | 4 | / | /
CC(NC(=O)Nc1nnc(C(F)(F)F)s1)(C(F)(F)F)C(F)(F)F | 43* | 3 | 4 | 11 | 58* | 14 | 27* | 7 | NPY-Y2 pot conf=8;NPY-Y1 potentiator=-17;NPY-Y1 ag 2=-25;CNGC inhibitor=-8;NPY-Y2 ag 2=-1

Bioassay records as filed in PubChem.
